Assay outcomes: PubChem, Johns Hopkins Ion Channel Center
TRPC4 block – blocks the mouse TRPC4 cation channel | Q9QUQ5 | HEK293 TRPC4beta/mu-opioid, DAMGO-evoked Fluo4 calcium flux; active compounds read low | B-score at 10 µM | hit rate 0.39% among 300,000 | AID 2247;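 active = B-score over 3 SD under the library average, no early fluorescence shift, positive overall ratio signal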
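Assay system – HEK293 line stably carrying TRPC4beta and mu-opioid receptor · Doses – single dose · Detection – Fluo4 calcium-dye fluorescence, kinetic read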
TRPC4 agonist – activators of mouse TRPC4 channel; Q9QUQ5; HEK293 TRPC4beta/mu-opioid, Fluo4 calcium fluorescence; active compounds read high; B-score at 10 µM; hit rate 0.49% among 310,000;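 active = B-score above 5 SD of library B-scores, and initial fluorescence ratio not above library mean plus 5 SD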;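 also: positive B-score marks a calcium rise read as TRPC4 activation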
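Material: TRPC4beta and mu-opioid receptor HEK293 stable cells | Incubation: 45 min room-temperature Fluo4 loading, 110 s read | Detection: Kinetic Fluo4 calcium fluorescence | Measure: Integrated baseline-normalised fluorescence ratio, converted to per-well B score | Benchmarks: Low control buffer alone, high control maximal DAMGO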
TRPC6 act – mouse TRPC6 channel activation; B-score at 10 µM; Q61143; AID 2550; hit rate 0.13% among 310,000; HEK293-TRPC6 membrane potential dye fluorescence; active compounds read high;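 active = B-score of the integrated fluorescence ratio above library mean plus 3 SD, and starting fluorescence ratio within library mean plus 5 SD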;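 also: higher score means more depolarization so channel activation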
Target sequence (Q61143 whole entry, looked up): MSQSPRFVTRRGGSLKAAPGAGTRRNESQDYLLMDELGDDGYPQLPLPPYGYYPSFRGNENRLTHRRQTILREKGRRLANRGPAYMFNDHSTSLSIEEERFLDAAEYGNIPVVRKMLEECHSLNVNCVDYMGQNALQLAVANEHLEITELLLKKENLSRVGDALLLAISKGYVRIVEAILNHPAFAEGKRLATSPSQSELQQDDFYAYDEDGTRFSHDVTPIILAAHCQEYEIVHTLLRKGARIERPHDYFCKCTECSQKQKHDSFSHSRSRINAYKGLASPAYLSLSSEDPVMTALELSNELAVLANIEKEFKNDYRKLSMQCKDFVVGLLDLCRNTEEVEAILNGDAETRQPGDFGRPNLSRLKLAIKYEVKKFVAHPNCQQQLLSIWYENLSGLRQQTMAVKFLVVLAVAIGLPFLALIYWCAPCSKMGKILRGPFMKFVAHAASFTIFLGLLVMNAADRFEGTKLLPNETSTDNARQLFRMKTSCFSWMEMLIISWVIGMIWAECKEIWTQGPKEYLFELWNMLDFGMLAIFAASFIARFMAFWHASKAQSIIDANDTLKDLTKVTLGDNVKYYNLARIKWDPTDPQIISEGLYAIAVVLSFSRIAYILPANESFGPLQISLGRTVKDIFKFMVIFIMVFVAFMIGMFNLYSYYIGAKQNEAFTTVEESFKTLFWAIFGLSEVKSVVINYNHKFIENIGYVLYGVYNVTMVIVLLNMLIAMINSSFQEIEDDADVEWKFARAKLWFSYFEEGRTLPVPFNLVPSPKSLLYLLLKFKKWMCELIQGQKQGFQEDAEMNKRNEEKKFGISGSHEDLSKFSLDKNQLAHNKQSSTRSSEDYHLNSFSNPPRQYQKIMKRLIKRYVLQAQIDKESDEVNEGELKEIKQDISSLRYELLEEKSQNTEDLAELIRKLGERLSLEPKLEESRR
TRPC6 inh – mouse TRPC6 channel inhibition | Q61143 | HEK293-TRPC6, membrane potential dye, ACh-evoked depolarization; active compounds read low | B-score at 10 µM | hit rate 1.1% among 310,000;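 active = B-score under library mean minus 3 SD, initial fluorescence not abnormally high, positive integrated signal ratio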;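 also: B-score derived from integrated fluorescence ratio over the kinetic read; more negative B-score means stronger inhibition of depolarization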
TRPC4 potent – allosteric potentiators of mouse TRPC4 channel. Q9QUQ5. HEK293 TRPC4beta/mu-opioid, DAMGO EC20, Fluo-4 Ca2+ flux; active compounds read high. B-score at 10 µM. hit rate 0.42% among 310,000. AID 2227;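 active = B-score of calcium response area above 5 SD of library B-scores, with initial fluorescence ratio within 5 SD of library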
TRPC4 sel inh 2 – second selectivity test of TRPC6 inhibitors: effect on mouse TRPC4; HEK293 TRPC4/MOR, membrane potential dye fluorescence; channel activated by saturating DAMGO dose; hit rate 42% among 920; inhibition, % at 10 µM; AID 2776; shares compounds with TRPC6 inh;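 active = compounds whose fluorescence signal differed from control wells by over 3 SD, either direction, in both duplicate plates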
TRPC4 spec – mouse TRPC4 off-target activity of TRPC6 inhibitors; shares compounds with TRPC6 inh; activity change, negative = inhibition, % at 10 µM; HEK293 TRPC4/mu-opioid, membrane potential fluorescence; hit rate 61% among 920; AID 2777;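 active = rise or fall in signal beyond 3 SD of buffer-only wells in both replicate plates, either sign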;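 also: integrated kinetic ratio of fluorescence range over baseline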
HEK293 MPD ctr 2-1 – second check of TRPC6 inhibitor effects in parental HEK293 cells. shares compounds with TRPC6 inh. parental HEK293 membrane potential dye fluorescence; maximal acetylcholine challenge after compound addition. signal change vs control, % at 10 µM. hit rate 31% among 920. AID 2779;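 active = membrane potential signal moving either way by over 3 SD of the maximum-effect control, in both duplicate plates, meaning non-specific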
HEK293 MPD ctr-1 – checks TRPC6 inhibitor effects in parental HEK293 cells; shares compounds with TRPC6 inh; parental HEK293 membrane potential dye fluorescence; membrane potential signal change, % at 10 µM; hit rate 60% among 920; AID 2780;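 active = membrane potential signal shifting up or down by more than 3 SD of buffer-only wells, on both duplicate plates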
HEK293 MPD ctr-2 – parental HEK293 nonspecific activity of TRPC6 modulators | hit rate 51% among 2,400 | membrane potential signal change, % at 10 µM | shares compounds with TRPC6 inh | membrane potential dye fluorescence;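 active = membrane potential signal moves up or down beyond 5 SD from buffer-only wells, on both duplicate plates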
HEK293 MPD ctr 2-2 – parental HEK293 nonspecific activity of TRPC6 modulators, second screen | shares compounds with TRPC6 inh | membrane potential dye fluorescence; after compound, maximal acetylcholine stimulation | inhibition, % at 10 µM | hit rate 14% among 2,400 | AID 488926;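 active = membrane potential signal drops by more than 5 SD from the mean control signal, in both duplicate plates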
TRPC4/MOR mod – selectivity of TRPC6 modulators against mouse TRPC4; shares compounds with TRPC6 inh; HEK293 TRPC4/mu-opioid, membrane potential fluorescence; percent change from control (negative = decrease, positive = increase), % at 10 µM; hit rate 69% among 2,400; AID 488927;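 active = membrane potential signal moved up or down beyond 5 SD of buffer control wells, in both duplicate plates, actives on both sides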
TRPC4 ctr inh 2 – second selectivity test of TRPC6 modulators against mouse TRPC4. HEK293 TRPC4/mu-opioid, membrane potential dye fluorescence; stimulated with maximal-effect DAMGO. inhibition, % at 10 µM. hit rate 55% among 2,400. shares compounds with TRPC6 inh;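 active = drop in membrane potential signal beyond 5 SD of the control wells in both duplicate plates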;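 also: TRPC4 counter screen for TRPC6 hits run under conditions tuned for TRPC6 not TRPC4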
TRPC6 inh conf – mouse TRPC6 inhibitor confirmation; shares compounds with TRPC6 inh; hit rate 43% among 3,300; inhibition, % at 10 µM; HEK293-TRPC6, membrane potential dye, ACh-evoked depolarization;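 active = fluorescence ratio falls more than 5 SD below the full-stimulation control mean, in both duplicate runs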;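 also: integrated fluorescence ratio of peak minus minimum over baseline after agonist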
TRPC6 act conf – confirmation of mouse TRPC6 activators; shares compounds with TRPC6 inh; HEK293-TRPC6 membrane potential dye fluorescence, FDSS; activation, % at 10 µM; hit rate 11% among 2,800; AID 488961;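 active = ratio signal rise beyond 5 SD above unstimulated control wells' mean, seen in both duplicate runs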
Large screens that a line does not name were inactive (follow-up assays come after a bar, where shown). In the library only some 2.3% were active in any assay of this set; here they are far more common.

CCOC(=O)C1(Cc2cccc(OC)c2)CCN(Cc2cccn2-c2nccs2)CC1	TRPC6 inh -6.5 | HEK293 MPD ctr-2 207% | HEK293 MPD ctr 2-2 inactive | TRPC4/MOR mod 34% | TRPC4 ctr inh 2 86% | TRPC6 inh conf inactive
O=C(C[n+]1ccccc1)c1ccc(-c2ccccc2)cc1	none
COc1ccc2nc(C)cc(N3CCC(C(N)=O)CC3)c2c1	TRPC6 inh -9.14 | HEK293 MPD ctr-2 -356.5% | HEK293 MPD ctr 2-2 94.5% | TRPC4/MOR mod -59.5% | TRPC4 ctr inh 2 62.5% | TRPC6 inh conf 72.5% | TRPC6 act conf inactive
Cc1cc(Cl)ccc1C(=O)C1CCCN(C(=O)c2cscn2)C1 (stereo unspecified)	none
COc1ccc2nc(NCc3ccccc3)[nH]c2c1	TRPC4 block -7, TRPC6 inh -5.2 | HEK293 MPD ctr-2 inactive | HEK293 MPD ctr 2-2 inactive | TRPC4/MOR mod inactive | TRPC4 ctr inh 2 90% | TRPC6 inh conf inactive | TRPC6 act conf inactive
CCCCCNc1nc2sc3c(c2c(=O)n1-c1cccc(Cl)c1)CCN(C)C3	TRPC6 inh -5.45 | HEK293 MPD ctr-2 inactive | HEK293 MPD ctr 2-2 inactive | TRPC4/MOR mod inactive | TRPC4 ctr inh 2 68.5% | TRPC6 inh conf 45.0% | TRPC6 act conf inactive
CCN1C(=O)CSC1=Nc1ccccc1Cl	none
C/C(=N\NC(=S)NC(C)C)c1ccccc1OC(F)F	TRPC6 inh -8.8 | TRPC4 sel inh 2 inactive | TRPC4 spec inactive | HEK293 MPD ctr 2-1 inactive | HEK293 MPD ctr-1 inactive | TRPC6 inh conf inactive | TRPC6 act conf inactive
COc1ccccc1C(CNC(=O)c1ccc(NS(=O)(=O)c2ccc3c(c2)OCCO3)cc1)N(C)C (stereo unspecified)	none
O=C(Nc1nc2c(F)cc(F)cc2s1)C1CC1	none
O=C(Cn1c(-c2ccccc2)c[n+]2ccsc12)c1ccc([N+](=O)[O-])cc1	TRPC4 block -7, TRPC4 agonist 50, TRPC6 inh -5.3 | HEK293 MPD ctr-2 -198% | HEK293 MPD ctr 2-2 inactive | TRPC4/MOR mod 35% | TRPC4 ctr inh 2 90% | TRPC6 inh conf inactive | TRPC6 act conf inactive
COc1ccc(-c2[nH]n(-c3ccc([N+](=O)[O-])cc3)c(=O)c2C=NCCN2CCNCC2)cc1	TRPC6 inh -6.5 | HEK293 MPD ctr-2 -227% | HEK293 MPD ctr 2-2 inactive | TRPC4/MOR mod -42% | TRPC4 ctr inh 2 50% | TRPC6 inh conf 50% | TRPC6 act conf inactive
Cc1cc(Nc2ccc3c(c2)OCCO3)c2cc(Cl)ccc2n1	TRPC6 inh -5.1 | HEK293 MPD ctr-2 -83% | HEK293 MPD ctr 2-2 inactive | TRPC4/MOR mod -16% | TRPC4 ctr inh 2 44% | TRPC6 inh conf inactive | TRPC6 act conf inactive
COc1ccc(CCNC(=O)Cn2nnc(-c3cccs3)n2)cc1OC	TRPC6 inh -5.75 | HEK293 MPD ctr-2 inactive | HEK293 MPD ctr 2-2 inactive | TRPC4/MOR mod inactive | TRPC4 ctr inh 2 inactive | TRPC6 inh conf inactive | TRPC6 act conf inactive
O=C(OCC(=O)N1CCOCC1)c1ccc(Br)cc1	none
O=C(CC1C(=O)NCCN1Cc1cccc(F)c1)NCCCCCN1CCOCC1 (stereo unspecified)	none
CCN1C(=O)/C(=C/C=C2\C=CN(CC)c3ccccc32)SC1=S	TRPC6 inh -6.1 | HEK293 MPD ctr-2 inactive | HEK293 MPD ctr 2-2 inactive | TRPC4/MOR mod -27% | TRPC4 ctr inh 2 80% | TRPC6 inh conf inactive | TRPC6 act conf inactive
COc1cccc(CNCCc2c[nH]c3ccccc23)c1OCc1ccccc1	none
Cc1ccc(C(C)C)cc1OCC(=O)N1CCN(C(=O)c2ccco2)CC1	none
CC1(C)C(=O)NCCN1C(=O)CC1C(=O)NCCN1Cc1cccc(C(F)(F)F)c1 (stereo unspecified)	none
Cc1cc(N2CCOCC2)c2c(N)cc(C)c(C)c2n1	TRPC6 inh -11 | HEK293 MPD ctr-2 -357% | HEK293 MPD ctr 2-2 87% | TRPC4/MOR mod -54% | TRPC4 ctr inh 2 54% | TRPC6 inh conf 58% | TRPC6 act conf inactive
Cc1ccc(S(=O)(=O)N2CCN(C(=O)C3=COCCO3)CC2)cc1C	TRPC6 inh -7 | TRPC4 sel inh 2 inactive | TRPC4 spec -0.7% | HEK293 MPD ctr 2-1 inactive | HEK293 MPD ctr-1 inactive | TRPC6 inh conf inactive | TRPC6 act conf inactive
COc1ccc(S(=O)(=O)N2CC(C)N(C(=O)N3CCOCC3)C2)cc1 (stereo unspecified)	none
COc1cc2ccccc2nn1	none
Cc1ccc(CNC(=O)C2CCCN2S(=O)(=O)c2ccc(Cl)cc2)cc1 (stereo unspecified)	TRPC6 inh -5.4 | HEK293 MPD ctr-2 inactive | HEK293 MPD ctr 2-2 inactive | TRPC4/MOR mod inactive | TRPC4 ctr inh 2 inactive | TRPC6 inh conf inactive | TRPC6 act conf inactive
O=C1C(NS(=O)(=O)c2cccs2)=C(N2CCN(Cc3ccccc3)CC2)C(=O)c2ccccc21	TRPC6 inh -7.3 | HEK293 MPD ctr-2 -136% | HEK293 MPD ctr 2-2 inactive | TRPC4/MOR mod -36% | TRPC4 ctr inh 2 72% | TRPC6 inh conf 58% | TRPC6 act conf inactive
